Converted amounts (≈) assume the structure as drawn.
What was measured:
[1] = PTX loading by HPLC standard curve; assay type: physicochemical; conditions: HPLC peak area versus PTX content, n=5
How it was run: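 PTX content of the conjugate was calculated theoretically and checked against an HPLC standard curve of peak area versus PTX content, with standards in anhydrous ethyl alcohol.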

[2] = Release of free PTX in PBS; assay type: physicochemical; conditions: PBS pH 7.4, 37°C, 4 hours
How it was run: (§1)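 Test conjugate was dissolved at 5 mg per 2.5 mL in PBS pH 7.4 or human plasma and held at 37°C for up to 12 hours. Aliquots were drawn at set times and free PTX was extracted into ethyl acetate. Free PTX was quantified by reverse-phase C18 HPLC at 1 mL per minute and 30°C, with UV detection at 227 nm.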

[3] = test system: MDA-MB-231 cells; experiment: Cellular uptake by flow cytometry; assay type: cell-based, human; conditions: MDA-MB-231, 1 mg/mL, 8 hours
How it was run: (§2)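 Cells were seeded at 5×10^5 per well in culture medium (37°C, 5% CO2) and left overnight. They were then given 1 mg/mL solution of the FITC- or 5-aminofluorescein-labelled folate–PTX conjugates and incubated 8 h at 37°C. Cells were resuspended in PBS and immediately analysed by flow cytometry for percentage of fluorescent cells.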

[4] = test system: MCF-7 cells; experiment: Cellular uptake by flow cytometry; assay type: cell-based, human; conditions: MCF-7, 1 mg/mL, 8 hours
How it was run: as §2

[5] = test system: A549 cells; experiment: Cellular uptake by flow cytometry; assay type: cell-based, human; conditions: A549, 1 mg/mL, 8 hours
How it was run: as §2

[6] = test system: HEK293 cells; experiment: Cellular uptake by flow cytometry; assay type: cell-based, human; conditions: HEK293 normal cells, 1 mg/mL, 8 hours
How it was run: as §2

[7] = test system: tumor cell lines (MDA-MB-231, MCF-7, A549); experiment: Cellular uptake by flow cytometry, tumor groups together; assay type: cell-based, human; conditions: range over the three tumor cell lines
How it was run: as §2

[8] = test system: MDA-MB-231, MCF-7, and A549 cancer cells; experiment: Cell viability; assay type: cell-based, human
How it was run: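 MTT assay. Cells were plated at 5×10^3 per well and exposed for 48 h to PTX or the conjugates (theoretical PTX content 45.93% and 47.71%) at […]–1 μg/mL, equal to 0.01435–0.4771 μg/mL conjugated PTX. Each drug was tested in six wells. MTT (5 mg/mL stock) was then added and absorbance read at 490 nm.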

[9] = test system: MDA-MB-231 cells; experiment: Apoptosis study, PI staining and flow cytometry; assay type: cell-based, human; conditions: MDA-MB-231, 24 hours, 1 mg/mL
How it was run: (§3)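 Cells grown at 37°C, 5% CO2 in DMEM or RPMI 1640 with 10% FBS and penicillin/streptomycin. They were exposed for 24 h to free PTX or the fluorescein-labelled folate–PTX conjugates, added as a 1 mg/mL solution. Cells were then resuspended in binding buffer, stained with propidium iodide, and analysed at once by flow cytometry. The PI-positive late apoptotic/necrotic quadrant (Q4) was scored.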

[10] = test system: MCF-7 cells; experiment: Apoptosis study, PI staining and flow cytometry; assay type: cell-based, human; conditions: MCF-7, 24 hours, 1 mg/mL
How it was run: as §3

[11] = test system: A549 cells; experiment: Apoptosis study, PI staining and flow cytometry; assay type: cell-based, human; conditions: A549, 24 hours, 1 mg/mL
How it was run: as §3

[12] = test system: MCF-7 tumors; experiment: In vivo antitumor activity; design: species or system nude mice; conditions: MCF-7-bearing mice; for tumor growth inhibition rate: 5 mg/kg i.v. every 3 days, five injections
How it was run: (§4)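 Tumor cells implanted in the upper right axillary fossa of nude mice; treatment began when tumors reached 0.2–0.5 cm diameter. Mice were randomized to four groups (n=5): PBS pH 7.4 control, free paclitaxel, or test conjugates, each at 5 mg/kg in 0.2 mL. Dosing was by tail vein every 3 days, five injections over 15 days. Tumor volume and body weight were recorded daily; values are mean ± SD.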

[13] = test system: A549 tumors; experiment: In vivo antitumor activity; design: species or system nude mice; conditions: for tumor growth inhibition rate: 5 mg/kg i.v. every 3 days, five injections
How it was run: as §4

[14] = Aqueous solubility; assay type: physicochemical; conditions: water, room temperature (25°C), n=4
[15] = Release of free PTX in human plasma, HPLC; assay type: in vitro ADME; conditions: 37°C, 4 hours
How it was run: as §1

[16] = Acute toxicity; conditions: both, Kunming, mouse, in vivo, iv
[17] = test system: normal (Kunming) mice; experiment: Acute toxicity; conditions: tail vein, mice

## folic acid-fluorescein-5(6)-isothiocyanate-arginine-paclitaxel [FA-FITC-Arg-PTX]
[1]
  PTX loading: 38.70%±0.49%
[2]
  free PTX released: 25.8%
[3]
  cell uptake rate: 89.6%
[4]
  cell uptake rate: 78.1%
[5]
  cell uptake rate: 63.2%
[6]
  cell uptake rate: 2.1%
[7]
  percentage cell uptake in the tumor groups: 63.22%–89.63%
[8]; tumor cells, high doses
  cell viability: approximately 20%
[9]
  late apoptosis/necrotic value (Q4): 36.5%
[10]
  late apoptosis/necrotic value (Q4): 26.7%
[11]
  late apoptosis/necrotic value (Q4): 16.8%
[12]
  tumor growth inhibition rate: 57.63%
[13]; A549-bearing mice
  tumor growth inhibition rate: 48.65%

## CC(=O)O[C@H]1C(=O)[C@@]2(C)[C@H]([C@H](OC(=O)c3ccccc3)[C@]3(O)C[C@H](OC(=O)[C@H](OC(=O)[C@H](CCC(=O)Nc4ccc5c(c4)C(=O)OC54c5ccc(O)cc5Oc5cc(O)ccc54)NC(=O)CC[C@H](NC(=O)c4ccc(NCc5cnc6nc(N)[nH]c(=O)c6n5)cc4)C(=O)O)[C@@H](NC(=O)c4ccccc4)c4ccccc4)C(C)=C1C3(C)C)[C@]1(OC(C)=O)CO[C@@H]1C[C@@H]2O [FA-5AF-Glu-PTX, folic acid-5-aminofluorescein-glutamic-paclitaxel]
[14]
  solubility: 6410 ± 180 µg/mL (≈ 3.69 mM)
[1]
  PTX loading: 32.19%±0.35%
[2]
  free PTX released: 23.3%
[15]
  free PTX released: 54.84%
[3]
  cell uptake rate: 85.9%
[4]
  cell uptake rate: 75.1%
[5]
  cell uptake rate: 59.0%
[6]
  cell uptake rate: 1.9%
[7]
  percentage cell uptake in the tumor groups: 59.01%–85.93%
[9]
  late apoptosis/necrotic value (Q4): 34.1%
[10]
  late apoptosis/necrotic value (Q4): 27.9%
[11]
  late apoptosis/necrotic value (Q4): 16.3%
[12]
  body weight change during treatment: gradual increase
[13]; A549-bearing mice
  decrease of body weight, of original weight: about 2%
[13]; A549 tumor
  inhibition rate relative to free PTX: ~1.3 times

## CC(=O)O[C@H]1C(=O)[C@@]2(C)[C@H]([C@H](OC(=O)c3ccccc3)[C@]3(O)C[C@H](OC(=O)[C@H](O)[C@@H](NC(=O)c4ccccc4)c4ccccc4)C(C)=C1C3(C)C)[C@]1(OC(C)=O)CO[C@@H]1C[C@@H]2O [PTX, Paclitaxel, reference compound]
[8]; MTT, 48 hours, three tumor cell lines, maximum reached
  inhibition ratio (of total cells): ≤ 62.4%
[9]
  late apoptosis/necrotic value (Q4): 25.8%
[10]
  late apoptosis/necrotic value (Q4): 19.9%
[11]
  late apoptosis/necrotic value (Q4): 14.6%
[12]
  tumor growth inhibition rate: about 38.16%
[12]; end of treatment
  body weight loss: 3.88 g
  body weight loss, of original body weight: approximately 20%
[13]; A549-bearing mice
  decrease of body weight: 3.92 g
  decrease of body weight, of original weight: about 25.34%
  tumor growth inhibition rate: 35.23%
[16]
  LD50 at 14 days: 25.48 ± 0.17 mg/kg
[17]; 15 mg/kg
  survival rate: 90%
[17]; 45 mg/kg
  survival rate: 0%

Source: PMC4562733 (International Journal of Nanomedicine, 2015)
